Laboratory results from ChEMBL document CHEMBL1126301, “Anti-HIV-I activity of linked lexitropsins” (J Med Chem, 1992).
pEC50, pIC50: −log10 of the molar value. In brackets after ≈: the same amount, converted by molar mass. Activity calls are given as the source filed them. No cut-off for these calls is given here.

Columns and labels:
[1] = test system: Human immunodeficiency virus 1; experiment: Inhibitory activity against HIV-1 in T4-lymphocytes (CEM cell line).; type: functional, organism-based; settings: Human immunodeficiency virus 1, CCRF-CEM
CCRF-CEM [2] = experiment: Inhibitory activity against T4-lymphocytes (CEM cell line) infected with HIV-1; active; type: functional, cell-based; settings: Homo sapiens
CCRF-CEM [3] = experiment: Inhibition of T4-lymphocytes (CEM cell line) infected with HIV-1.; type: functional, cell-based; settings: Homo sapiens
HIV-1 = experiment: Therapeutic index (TI) was measured as ratio of IC50 and EC50 (HIV-1); settings: human immunodeficiency virus 1; read-out: TI50
Murine leukemia virus [4] = experiment: Concentration inhibiting moloney murine leukemia retrovirus; type: functional
In short: (§1)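 SC-1 cells (3.5 × 10⁴ mL⁻¹) seeded in 5% FBS-MEM 1 day ahead. Compound dilutions added in triplicate, then 20-40 pfu Moloney virus per well, shaken at 0, 30 and 60 min. Incubated 5 days, 37 °C, 5% CO₂; viability checked for toxicity. Then UV 3 min, XC cells overlaid (2 × 10⁵ mL⁻¹), 4 days, 0.5% crystal violet stain, plaques counted. MIC₅₀ interpolated between two dilutions.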

Murine leukemia virus [5] = experiment: Inhibitory activity on moloney murine leukemia retrovirus.; type: functional; in short: as §1
[6] = Therapeutic index(TI) was measured as ratio of TD50 and MIC50 (Retrovirus); settings: retroviridae
CCRF-CEM [7] = experiment: (§2) Inhibitory activity against T4-lymphocytes (CEM cell line) infected with HIV-1; moderate; type: functional, cell-based; settings: Homo sapiens
[8] = test system: Human immunodeficiency virus 1; experiment: as §2; type: functional, organism-based; settings: CCRF-CEM
CCRF-CEM [9] = experiment: Inhibitory activity against T4-lymphocytes (CEM cell line) infected with HIV-1; inactive; type: functional, cell-based; settings: Homo sapiens

SMILES	pEC50 [1]	pIC50 (CCRF-CEM [3])	TD50 (Murine leukemia virus [5])	TI [6]	Activity (CCRF-CEM [7])	other results
Cn1cc(NC(=O)c2cc(NC(=O)c3ccc(C(=O)Nc4cc(C(=O)Nc5cc(C(=O)NCCC(=N)N)n(C)c5)n(C)c4)cc3)cn2C)cc1C(=O)NCCC(=N)N	5.92	4.75	–	–	–	Activity (CCRF-CEM [2]): Active; selectivity ratio (HIV-1): 14.8
Cl.Cl.Cl.Cn1cc(NC(=O)c2cc(NC(=O)c3cc(NC(=O)c4cc(C(=O)Nc5cc(C(=O)Nc6cc(C(=O)Nc7cc(C(=O)NCCC(=N)N)n(C)c7)n(C)c6)n(C)c5)cc(C(=O)Nc5cc(C(=O)Nc6cc(C(=O)Nc7cc(C(=O)NCCC(=N)N)n(C)c7)n(C)c6)n(C)c5)c4)cn3C)cn2C)cc1C(=O)NCCC(=N)N	–	–	>100 µg/mL	> 1.6 TD50/MIC50	–	MIC50 (Murine leukemia virus [4]): 62.8 µg/mL
Cn1cc(NC(=O)c2cc(NC(=O)[C@@H]3CCC(N)=N3)c[nH]2)cc1C(=O)NCCC(=N)N	4.06	3.12	–	–	Moderate	selectivity ratio (HIV-1): 8.5
Cn1cc(NC(=O)c2cc(NC(=O)CCCCCCCCCC(=O)Nc3cc(C(=O)Nc4cc(C(=O)NCCC(=N)N)n(C)c4)n(C)c3)cn2C)cc1C(=O)NCCC(=N)N	5.41	4.24	–	–	Moderate	selectivity ratio (HIV-1): 14.6
Cn1cc(NC(=O)c2cc(NC(=O)/C=C/C(=O)Nc3cc(C(=O)Nc4cc(C(=O)NCCC(=N)N)n(C)c4)n(C)c3)cn2C)cc1C(=O)NCCC(=N)N	5.86	–	–	–	–	Activity (CCRF-CEM [2]): Active
Cn1cc(NC(=O)c2cc(NC(=O)c3cc(NC(=O)CCCCCCCCC(=O)Nc4cc(C(=O)Nc5cc(C(=O)Nc6cc(C(=O)NCCC(=N)N)n(C)c6)n(C)c5)n(C)c4)cn3C)cn2C)cc1C(=O)NCCC(=N)N	–	–	–	–	–	Activity [8]: Moderate
Cl.Cl.Cn1cc(NC(=O)c2cc(NC(=O)c3cc(NC(=O)c4cncc(C(=O)Nc5cc(C(=O)Nc6cc(C(=O)Nc7cc(C(=O)NCCC(=N)N)n(C)c7)n(C)c6)n(C)c5)c4)cn3C)cn2C)cc1C(=O)NCCC(=N)N	–	–	>100 µg/mL	–	Moderate	MIC50 (Murine leukemia virus [4]): > 100 µg/mL
Cl.Cl.Cn1cc(NC(=O)c2cc(NC(=O)c3cc(NC(=O)/C=C\C(=O)Nc4cc(C(=O)Nc5cc(C(=O)Nc6cc(C(=O)NCCC(=N)N)n(C)c6)n(C)c5)n(C)c4)cn3C)cn2C)cc1C(=O)NCCC(=N)N	–	–	84.29 µg/mL	7.52 TD50/MIC50	–	Activity (CCRF-CEM [9]): inactive
Cn1cc(NC(=O)c2cc(NC(=O)c3cc(NC(=O)CCCCCCC(=O)Nc4cc(C(=O)Nc5cc(C(=O)Nc6cc(C(=O)NCCC(=N)N)n(C)c6)n(C)c5)n(C)c4)cn3C)cn2C)cc1C(=O)NCCC(=N)N	–	< 4.00	–	–	–	Activity (CCRF-CEM [9]): inactive
Cn1cc(NC(=O)c2cc(NC(=O)[C@H]3C[C@H]3C(=O)Nc3cc(C(=O)Nc4cc(C(=O)NCCC(=N)N)n(C)c4)n(C)c3)cn2C)cc1C(=O)NCCC(=N)N	4.37	–	–	–	Moderate	–
Cn1cc(NC(=O)c2cc(NC(=O)c3cccc(C(=O)Nc4cc(C(=O)Nc5cc(C(=O)NCCC(=N)N)n(C)c5)n(C)c4)c3)cn2C)cc1C(=O)NCCC(=N)N	5.45	–	–	–	–	Activity (CCRF-CEM [2]): Active
Cn1cc(NC(=O)c2cc(NC(=O)[C@H]3C[C@@H]3C(=O)Nc3cc(C(=O)Nc4cc(C(=O)NCCC(=N)N)n(C)c4)n(C)c3)cn2C)cc1C(=O)NCCC(=N)N	5.46	–	–	–	Moderate	–
Cn1cc(NC(=O)c2cc(NC(=O)c3cc(NC(=O)CCCCCCCCCCCCCCCCCCCCCCC(=O)Nc4cc(C(=O)Nc5cc(C(=O)Nc6cc(C(=O)NCCC(=N)N)n(C)c6)n(C)c5)n(C)c4)cn3C)cn2C)cc1C(=O)NCCC(=N)N	–	< 3.92	–	–	–	Activity (CCRF-CEM [9]): inactive
Cn1cc(NC(=O)[C@H]2CCC(N)=N2)cc1C(=O)NCCC(=N)N	–	< 3.90	–	–	–	Activity (CCRF-CEM [9]): inactive
Cl.Cl.Cn1cc(NC(=O)c2cc(NC(=O)c3cc(NC(=O)C4CCC4C(=O)Nc4cc(C(=O)Nc5cc(C(=O)Nc6cc(C(=O)NCCC(=N)N)n(C)c6)n(C)c5)n(C)c4)cn3C)cn2C)cc1C(=O)NCCC(=N)N (stereo not given)	–	–	83.5 µg/mL	1.7 TD50/MIC50	Moderate	MIC50 (Murine leukemia virus [4]): > 50 µg/mL
Cl.Cl.Cn1cc(NC(=O)c2cc(NC(=O)c3cc(NC(=O)c4ccccc4C(=O)Nc4cc(C(=O)Nc5cc(C(=O)Nc6cc(C(=O)NCCC(=N)N)n(C)c6)n(C)c5)n(C)c4)cn3C)cn2C)cc1C(=O)NCCC(=N)N	–	–	>100 µg/mL	> 1.26 TD50/MIC50	–	–
Cn1cc(NC(=O)[C@@H]2CCC(N)=N2)cc1C(=O)NCCC(=N)N	–	< 3.90	–	–	–	Activity (CCRF-CEM [9]): inactive
Cc1cn([C@H]2C[C@H](N=[N+]=[N-])[C@@H](CO)O2)c(=O)[nH]c1=O [ZIDOVUDINE]	–	–	>100 µg/mL	> 714000 TD50/MIC50	–	MIC50 (Murine leukemia virus [4]): 0.0014 µg/mL (≈ 0.00524 µM)

SMILES	pEC50 [1]	pIC50 (CCRF-CEM [3])	TD50 (Murine leukemia virus [5])	TI [6]	Activity (CCRF-CEM [7])	other results
Cn1cc(NC(=O)c2cc(NC(=O)CCCCCCCCC(=O)Nc3cc(C(=O)Nc4cc(C(=O)NCCC(=N)N)n(C)c4)n(C)c3)cn2C)cc1C(=O)NCCC(=N)N	–	–	–	–	–	Activity (CCRF-CEM [9]): inactive
Cl.Cl.Cn1cc(NC(=O)c2cc(NC(=O)c3cc(NC(=O)c4ccc(C(=O)Nc5cc(C(=O)Nc6cc(C(=O)Nc7cc(C(=O)NCCC(=N)N)n(C)c7)n(C)c6)n(C)c5)nc4)cn3C)cn2C)cc1C(=O)NCCC(=N)N	–	–	>100 µg/mL	> 6.28 TD50/MIC50	–	Activity (CCRF-CEM [2]): Active
Cn1cc(NC(=O)c2cc(NC(=O)[C@H]3CC[C@@H]3C(=O)Nc3cc(C(=O)Nc4cc(C(=O)NCCC(=N)N)n(C)c4)n(C)c3)cn2C)cc1C(=O)NCCC(=N)N	6.38	–	–	–	–	Activity (CCRF-CEM [2]): Active
Cl.Cl.Cn1cc(NC(=O)c2cc(NC(=O)c3cc(NC(=O)c4ccc(C(=O)Nc5cc(C(=O)Nc6cc(C(=O)Nc7cc(C(=O)NCCC(=N)N)n(C)c7)n(C)c6)n(C)c5)cc4)cn3C)cn2C)cc1C(=O)NCCC(=N)N	–	–	>100 µg/mL	> 25.13 TD50/MIC50	–	Activity (CCRF-CEM [2]): Active
Cl.Cl.Cn1cc(NC(=O)c2cc(NC(=O)c3cc(NC(=O)[C@@H]4C5C=CC(C5)[C@H]4C(=O)Nc4cc(C(=O)Nc5cc(C(=O)Nc6cc(C(=O)NCCC(=N)N)n(C)c6)n(C)c5)n(C)c4)cn3C)cn2C)cc1C(=O)NCCC(=N)N	–	–	>100 µg/mL	> 4.54 TD50/MIC50	–	–
Cl.Cl.Cn1cc(NC(=O)c2cc(NC(=O)c3cc(NC(=O)/C=C/C(=O)Nc4cc(C(=O)Nc5cc(C(=O)Nc6cc(C(=O)NCCC(=N)N)n(C)c6)n(C)c5)n(C)c4)cn3C)cn2C)cc1C(=O)NCCC(=N)N	–	–	100 µg/mL	625 TD50/MIC50	–	Activity (CCRF-CEM [2]): Active
Cn1cc(NC(=O)c2cc(NC(=O)[C@H]3CCC(N)=N3)c[nH]2)cc1C(=O)NCCC(=N)N	4.04	3.12	–	–	Moderate	selectivity ratio (HIV-1): 8.2
Cn1cc(NC(=O)c2cc(NC(=O)Nc3cc(C(=O)Nc4cc(C(=O)NCCC(=N)N)n(C)c4)n(C)c3)cn2C)cc1C(=O)NCCC(=N)N	4.92	–	–	–	Moderate	–
Nc1ccn([C@H]2CC[C@@H](CO)O2)c(=O)n1 [ZALCITABINE]	–	–	>100 µg/mL	> 135.14 TD50/MIC50	–	MIC50 (Murine leukemia virus [4]): 0.74 µg/mL (≈ 3.5 µM)
Cn1cc(NC(=O)c2cc(NC(=O)CCCCCCCCCCC(=O)Nc3cc(C(=O)Nc4cc(C(=O)NCCC(=N)N)n(C)c4)n(C)c3)cn2C)cc1C(=O)NCCC(=N)N	5.18	4.11	–	–	Moderate	–
Cn1cc(NC(=O)c2cc(NC(=O)/C=C\C(=O)Nc3cc(C(=O)Nc4cc(C(=O)NCCC(=N)N)n(C)c4)n(C)c3)cn2C)cc1C(=O)NCCC(=N)N	6.46	–	–	–	–	Activity (CCRF-CEM [2]): Active
Cl.Cl.Cn1cc(NC(=O)c2cc(NC(=O)c3cc(NC(=O)c4cccc(C(=O)Nc5cc(C(=O)Nc6cc(C(=O)Nc7cc(C(=O)NCCC(=N)N)n(C)c7)n(C)c6)n(C)c5)n4)cn3C)cn2C)cc1C(=O)NCCC(=N)N	–	–	>100 µg/mL	> 4.4 TD50/MIC50	–	Activity (CCRF-CEM [2]): Active
Cn1cc(NC(=O)c2cc(NC(=O)[C@@H]3CCCC[C@H]3C(=O)Nc3cc(C(=O)Nc4cc(C(=O)NCCC(=N)N)n(C)c4)n(C)c3)cn2C)cc1C(=O)NCCC(=N)N	5.25	3.74	–	–	Moderate	–
Cn1cc(NC(=O)c2cc(NC(=O)c3cc(NC(=O)CCC(=O)Nc4cc(C(=O)Nc5cc(C(=O)Nc6cc(C(=O)NCCC(=N)N)n(C)c6)n(C)c5)n(C)c4)cn3C)cn2C)cc1C(=O)NCCC(=N)N	–	–	–	–	–	Activity (CCRF-CEM [9]): inactive
Cn1cc(NC(=O)c2cc(NC(=O)[C@H]3CCC[C@@H]3C(=O)Nc3cc(C(=O)Nc4cc(C(=O)NCCC(=N)N)n(C)c4)n(C)c3)cn2C)cc1C(=O)NCCC(=N)N	4.33	3.77	–	–	Moderate	–
Cn1cc(NC(=O)c2cc(NC(=O)CCCCCCC(=O)Nc3cc(C(=O)Nc4cc(C(=O)NCCC(=N)N)n(C)c4)n(C)c3)cn2C)cc1C(=O)NCCC(=N)N	–	–	–	–	–	Activity (CCRF-CEM [9]): inactive
Cl.Cl.Cn1cc(NC(=O)c2cc(NC(=O)c3cc(NC(=O)c4cccc(C(=O)Nc5cc(C(=O)Nc6cc(C(=O)Nc7cc(C(=O)NCCC(=N)N)n(C)c7)n(C)c6)n(C)c5)c4)cn3C)cn2C)cc1C(=O)NCCC(=N)N	–	–	>100 µg/mL	2 TD50/MIC50	–	Activity (CCRF-CEM [2]): Active; MIC50 (Murine leukemia virus [4]): > 50 µg/mL
